Active and inactive are the calls of the source. The calls are words filed in the database; no cut-off is given here.
Legend:
[1] = system: Mus musculus; assay: Antitumor activity against mouse Ehrlich Ascitic tumor xenografted in BALB/c mouse assessed as reduction in paw edema at 30 mg/kg, ip administered every 3 days for 15 days measured on day 12 and day 15 by plethysmograph analysis; assay type: functional, organism-based; design: dose 30 mg/kg
How it was run: (§1)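 Ehrlich tumor cells collected from ascitic fluid and counted by Trypan blue exclusion, viability above 90%. Cells diluted in 0.9% PBS to […]. Injected sub-plantar into right hind paw of Balb/C mice (20–35 g), 2.5 × 10⁶ viable cells. Compound given ip every 3 days over 15 days, vehicle 0.9% saline, 5-fluorouracil 10 mg/kg as positive control. Paw volume measured by plethysmometer every 3 days until sacrifice on day 15.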

[2] = system: Mus musculus; assay: Antiinflammatory activity in mouse Ehrlich Ascitic tumor xenografted BALB/c mouse assessed as reduction in paw edema at 30 mg/kg, ip administered every 3 days for 15 days by plethysmograph analysis; assay type: functional, organism-based; design: dose 30 mg/kg; how it was run: as §1
[3] = system: Mus musculus; assay: Acute toxicity in BALB/c mouse at 30 mg/kg, ip; assay type: organism-based; design: dose 30 mg/kg, route intraperitoneal; conditions: in vivo
[4] = system: MCF7; assay: Antitumor activity against human MCF7 cells by SRB colorimetric assay; assay type: functional, cell-based
How it was run: (§2)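 NCI sulforhodamine B colorimetric growth assay in 96-well plates. Each compound tested at four concentrations in 10-fold dilutions. Doxorubicin as positive control. IC50 taken from concentration–response curves as the concentration giving 50% reduction in cell growth versus untreated control cells.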

[5] = system: UACC-62; assay: Antitumor activity against human UACC62 cells by SRB colorimetric assay; assay type: functional, cell-based; how it was run: as §2
[6] = system: HT-29; assay: Antitumor activity against human HT-29 cells by SRB colorimetric assay; assay type: functional, cell-based; how it was run: as §2
[7] = system: NCI-H460; assay: Antitumor activity against human NCI-H460 cells by SRB colorimetric assay; assay type: functional, cell-based; how it was run: as §2
[8] = system: K562; assay: Antitumor activity against human K562 cells by SRB colorimetric assay; assay type: functional, cell-based; how it was run: as §2
[9] = system: Mus musculus; assay: Antitumor activity against mouse Ehrlich Ascitic tumor xenografted in BALB/c mouse assessed as reduction of tumor volume in paw at 30 mg/kg, ip administered every 3 days for 15 days measured on day 9 by plethysmograph analysis; assay type: functional, organism-based; design: dose 30 mg/kg; how it was run: as §1
[10] = system: Mus musculus; assay: Antitumor activity against mouse Ehrlich Ascitic tumor xenografted in BALB/c mouse assessed as reduction of tumor volume in paw at 10 mg/kg, ip administered every 3 days for 15 days measured on day 9 by plethysmograph analysis; assay type: functional, organism-based; design: dose 10 mg/kg
[11] = system: OVCAR; assay: Antitumor activity against human OVCAR cells by SRB colorimetric assay; assay type: functional, cell-based; how it was run: as §2
[12] = Antitumor activity against human PCO3 cells by SRB colorimetric assay; assay type: functional, cell-based; how it was run: as §2
[13] = system: 786-0; assay: Antitumor activity against human 786-0 cells by SRB colorimetric assay; assay type: functional, cell-based; how it was run: as §2

SMILES	Activity [1]	Activity [2]	Activity [3]	IC50 [4] [µM]	IC50 [5] [µM]	IC50 [6] [µM]	IC50 [7] [µM]	IC50 [8] [µM]	Activity [9]	Activity [10]	IC50 [11] [µM]	IC50 [12] [µM]	IC50 [13] [µM]
CN(C)c1ccc(/C=N/NC(=O)c2cc3c([nH]c4ccccc43)c(-c3cccc([N+](=O)[O-])c3)n2)cc1	Active	Active	Non-toxic	0.63	1.34	9.8	2.11	0.24	Active	Active	0.19	4.18	0.04
COc1ccc(-c2nc(C(=O)NN=C(C)C)cc3c2[nH]c2ccccc23)cc1				> 100	40.7	> 100	> 100	> 100			> 100	> 100	> 100
O=C(N/N=C/c1ccccc1Cl)c1cc2c([nH]c3ccccc32)c(-c2ccc(O)cc2)n1				7.01	1.56	1.71	2.18	1.65			1.83	2.03	3.22
O=C(NN=C1CCCCC1)c1cc2c([nH]c3ccccc32)c(-c2ccc([N+](=O)[O-])cc2)n1				25.6	> 100	> 100	> 100	> 100			> 100	> 100	72.8
COc1ccc(-c2nc(C(=O)N/N=C/c3ccccc3)cc3c4ccccc4n(C)c23)cc1				> 100	> 100	> 100	> 100	> 100			> 100	> 100	1.39
O=C(NN=C1CCCC1)c1cc2c([nH]c3ccccc32)c(-c2ccc(O)cc2)n1				78.1	> 100	> 100	> 100	> 100			> 100	> 100	> 100
CC(C)=NNC(=O)c1cc2c([nH]c3ccccc32)c(-c2ccccc2Cl)n1				26.7	19.1	38.9	> 100	21.7			64.2	25.6	> 100
O=C(NN=C1CCCC1)c1cc2c([nH]c3ccccc32)c(-c2ccc([N+](=O)[O-])cc2)n1				> 100	> 100	> 100	> 100	> 100			> 100	> 100	> 100
O=C(N/N=C/c1ccccc1)c1cc2c([nH]c3ccccc32)c(-c2ccc(O)cc2)n1				8.94	3.18	4.32	19.8	4.31			1.26	2.25	4.32
COc1ccc(/C=N/NC(=O)c2cc3c([nH]c4ccccc43)c(-c3ccc([N+](=O)[O-])cc3)n2)cc1				8.19	9.69	8.92	4.58	7.54			21.4	7.54	14.1
O=C(N/N=C/c1ccccc1)c1cc2c([nH]c3ccccc32)c(-c2ccc([N+](=O)[O-])cc2)n1				25	11.8	18.8	13.8	14.4			2.05	15.9	29.9
COc1ccc(-c2nc(C(=O)N/N=C/c3ccc(N(C)C)cc3)cc3c2[nH]c2ccccc23)cc1				> 100	> 100	> 100	> 100	> 100			> 100	> 100	> 100
O=C(N/N=C/c1ccc([N+](=O)[O-])cc1)c1cc2c([nH]c3ccccc32)c(-c2cccc([N+](=O)[O-])c2)n1				12.8	3.27	7.34	6.76	4.26			46.7	24.8	> 100
COc1ccc(-c2nc(C(=O)N/N=C/c3ccccc3Cl)cc3c4ccccc4n(C)c23)cc1				14	> 100	> 100	> 100	> 100			> 100	> 100	> 100
O=C(N/N=C/c1ccccc1)c1cc2c([nH]c3ccccc32)c(-c2cccc([N+](=O)[O-])c2)n1				2.61	1.19	1.93	1.93	1.24			6.14	> 100	3.76
CC(C)=NNC(=O)c1cc2c([nH]c3ccccc32)c(-c2ccccc2)n1				14.2	10.1	19.8	19.8	6.69			26.4	15.4	16.1
COc1ccc(-c2nc(C(=O)NN=C(C)C)cc3c2[nH]c2ccccc23)cc1O				> 100	> 100	> 100	> 100	> 100			> 100	> 100	70
O=C(N/N=C/c1ccccc1Cl)c1cc2c([nH]c3ccccc32)c(-c2ccccc2)n1				6.13	2.16	1.25	4.57	1.45			2.84	2.52	2.16
CC(C)=NNC(=O)c1cc2c([nH]c3ccccc32)c(-c2ccc(N(C)C)cc2)n1				16.8	10.1	35.6	25.4	23.4			40.5	19	26.5
COc1ccc(-c2nc(C(=O)N/N=C/c3ccccc3)cc3c2[nH]c2ccccc23)cc1				36	3.45	36	3.45	3.22			32.3	26.5	93.4
O=C(N/N=C/c1ccccc1)c1cc2c([nH]c3ccccc32)c(-c2ccccc2)n1				15.7	25.9	> 100	8.49	79.5			10.6	11.6	> 100
COc1ccc(-c2nc(C(=O)N/N=C/c3ccccc3Cl)cc3c2[nH]c2ccccc23)cc1				10.4	5.57	1.26	1.43	2.52			7.43	4.52	2.52
O=C(NN=C1CCCCC1)c1cc2c([nH]c3ccccc32)c(-c2ccc(O)cc2)n1				8.33	7.86	10.3	13.2	10.3			13.2	7.68	15
O=C(NN=C1CCCCC1)c1cc2c([nH]c3ccccc32)c(-c2ccccc2Cl)n1				6.19	21.6	40.4	54.1	> 100			20.8	18.3	24.5
CC(C)=NNC(=O)c1cc2c([nH]c3ccccc32)c(-c2ccc(O)cc2)n1				24.3	35.4	> 100	38.1	18.1			> 100	19.7	24.3
O=c1[nH]cc(F)c(=O)[nH]1										Active			

Reference: ChEMBL document CHEMBL1914299, “Synthesis and antitumor activity of β-carboline 3-(substituted-carbohydrazide) derivatives” (Bioorg Med Chem, 2011)
